{"source": "paper PMC5362268", "about": "(Cell, 2017)", "key": {"[1]": {"test_system": "HT-1080 cells (NRAS^Q61K)", "experiment": "Lethality with PI3K and BRAF overexpression", "format": "cell-based, human", "settings": "24 h, 6-well format", "outline": "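HT-1080 cells were retrovirally transduced using Phoenix-AMPHO supernatant, 0.45 µm filtered and added twice 4 h apart. After 48 h they were re-seeded under puromycin (2 μg/mL) for 6 d, and expression was checked by qPCR. Cells at 100,000/well in 6-well plates were treated 24 h, trypsinized, and viability read by Trypan blue exclusion (Vi-Cell).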"}, "[2]": {"experiment": "Microsomal stability assay", "format": "in vitro ADME", "settings": "mouse, over 120 minutes", "outline": "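Liver microsomes incubated in 100 mM phosphate buffer, pH 7.4, supplemented with an NADPH-regenerating system (solutions A and B).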"}, "HRAS^wt": {"biological_target": "HRAS^wt (Homo sapiens, UniProt P01112)", "sequence (P01112 whole entry)": "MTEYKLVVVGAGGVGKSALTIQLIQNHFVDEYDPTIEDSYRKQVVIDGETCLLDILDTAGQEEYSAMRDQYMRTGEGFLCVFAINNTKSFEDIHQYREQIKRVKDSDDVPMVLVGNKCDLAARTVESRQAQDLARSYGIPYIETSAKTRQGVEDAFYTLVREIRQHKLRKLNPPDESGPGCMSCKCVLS", "experiment": "MST with RAS GTPases", "format": "binding", "settings": "selectivity panel, GppNHp-loaded"}, "KP^f/fC mice": {"test_system": "KP^f/fC mice", "experiment": "Toxicity in KP^f/fC mouse study", "format": "in vivo", "settings": "30 mg/kg IP once daily"}, "KRAS^G12D D38A": {"biological_target": "KRAS^G12D D38A (Homo sapiens, UniProt P01116, D38A/G12D)", "experiment": "MST, D38A point mutant", "format": "binding", "settings": "compared with KRAS^G12D"}, "GDP complex of KRAS^G12D": {"biological_target": "GDP complex of KRAS^G12D (Homo sapiens, UniProt P01116, G12D)", "experiment": "MST, GDP-bound KRAS^G12D", "format": "binding", "settings": "compared with GppNHp-bound KRAS^G12D"}, "K mouse weights on study": {"experiment": "K mouse weights on study", "format": "in vivo", "settings": "individual mice"}, "[3]": {"test_system": "T-ALL cells with wild-type NRAS", "experiment": "Viability of primary T-ALL patient samples", "format": "cell-based, human", "settings": "5 μM, 72 h, four patient samples", "outline": "(§1)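 Primary T-ALL lymphoblasts, 250,000 per well in 24-well plates, in triplicate. Treated with DMSO vehicle or test compound across 1 to 5 μM for 72 h. Viability by flow-based kit with counting beads, gating out GFP+ stromal cells and PI+ dead cells and particles.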"}, "[4]": {"test_system": "CRAF-bound RAS in BJeLR cells", "experiment": "Cell-based RAS pulldown", "set-up": "species or system human", "outline": "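BJeLR cells seeded 16 h before use in DMEM with 10% FBS. Medium then replaced with serum-free medium containing the test compound or a reference inhibitor (from 10 mM DMSO stocks), 24 h. c-RAF bound to RAS proteins was determined by pulldown.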"}, "HT-1080 cells": {"test_system": "HT-1080 cells", "experiment": "Caspase 3/7 activation assay", "format": "cell-based, human", "settings": "24 h; compared with staurosporine", "outline": "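HT-1080 cells seeded at 1,000 cells/well in 384-well plates. After 16 h, test compound was added as a dilution series, made from 50 mM DMSO stocks and transferred into assay wells at 1:5 dilution.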"}, "[5]": {"test_system": "phosphorylated ERK in MDA-MB-231 xenograft", "experiment": "Pharmacodynamic study using MDA-MB-231 cells", "format": "in vivo, mouse", "settings": "30 mg/kg IP once per day for 6 d, vs vehicle", "outline": "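Eight-week-old athymic nude mice received 8 million MDA-MB-231 cells subcutaneously. After 4 d they were grouped at ~128 mm³ tumours and dosed IP once daily for 6 d with 30 mg/kg in 5% DMSO HBSS pH 4, or with that vehicle. Tumours were then analysed for phosphorylated ERK.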"}, "[6]": {"test_system": "pERK and pAKT in BJeLR (HRAS^V12) cells", "experiment": "Western blots of RAS signaling", "format": "cell-based, human", "outline": "(§2)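 Cells seeded 16 h before use in DMEM with 10% or 2% FBS plus P/S. Compound added in serum-free DMEM or DMEM 2% FBS for the indicated times. Lysis in HEPES pH 7.4 buffer with phosphatase and protease inhibitors; SDS-PAGE, PVDF transfer, Li-COR blocking, primary antibodies (1:1000) overnight at 4 °C.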"}, "NRAS^wt": {"biological_target": "NRAS^wt (Homo sapiens, UniProt P01111)", "sequence (P01111 whole entry)": "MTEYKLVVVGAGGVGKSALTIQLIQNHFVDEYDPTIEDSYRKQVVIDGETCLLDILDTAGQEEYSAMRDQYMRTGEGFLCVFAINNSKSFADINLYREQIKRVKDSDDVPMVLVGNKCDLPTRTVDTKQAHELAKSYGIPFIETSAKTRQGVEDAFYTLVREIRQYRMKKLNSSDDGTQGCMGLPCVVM", "experiment": "MST with RAS GTPases", "format": "binding", "settings": "selectivity panel, GppNHp-loaded"}, "RRAS2": {"biological_target": "RRAS2 (Homo sapiens, UniProt P62070)", "sequence (P62070 whole entry)": "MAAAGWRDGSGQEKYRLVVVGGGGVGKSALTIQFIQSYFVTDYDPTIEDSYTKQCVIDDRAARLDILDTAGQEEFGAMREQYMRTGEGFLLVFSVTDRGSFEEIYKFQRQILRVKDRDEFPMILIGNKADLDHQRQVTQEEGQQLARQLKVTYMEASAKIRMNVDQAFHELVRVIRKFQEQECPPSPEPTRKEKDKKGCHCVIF", "experiment": "MST with RAS GTPases", "format": "binding", "settings": "selectivity panel, GppNHp-loaded"}, "[7]": {"test_system": "T-ALL cells with mutant NRAS (G13V and G13D)", "experiment": "Viability of primary T-ALL patient samples", "format": "cell-based", "settings": "Homo sapiens, 72 h", "outline": "as §1"}, "[8]": {"test_system": "pERK and pAKT in HT-1080 cells (NRAS^Q61K)", "experiment": "Western blots of RAS signaling", "format": "cell-based, human", "outline": "as §2"}, "DLD-1 cells": {"test_system": "DLD-1 cells", "experiment": "Pan-RAS siRNA knockdown and viability", "format": "cell-based, human", "settings": "24 h", "outline": "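DLD-1 cells reverse-transfected in 6-well plates with siRNA pools against HRAS, KRAS and NRAS, or a non-targeting pool. Cells then re-suspended in serum-free RPMI and seeded at 10,000 cells/well in 384-well plates overnight. Dilution series added from 10× stocks in serum-free Opti-mem; 24 h incubation; viability by CellTiter-Glo.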"}, "[9]": {"test_system": "BRAF^V600E-CAAX-expressing MEF cells", "experiment": "Viability assay in mouse embryo fibroblasts", "format": "cell-based"}, "[10]": {"test_system": "MDA-MB-231 cell line (KRAS^G13D)", "experiment": "Multicellular tumor spheroids", "format": "cell-based, human", "settings": "low-adherence plates, 72 h"}, "KRAS^wt": {"biological_target": "KRAS^wt (Homo sapiens, UniProt P01116)", "experiment": "MST with RAS GTPases", "format": "binding", "settings": "selectivity panel, GppNHp-loaded"}, "[11]": {"test_system": "Kras^lox/lox, Hras^−/−, Nras^−/− RERTn^ert/ert MEFs", "experiment": "MEF cell number after treatment", "format": "cell-based, mouse", "settings": "6-well, 24 h treatment", "outline": "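6-well format: 200,000 cells/well seeded 16 h beforehand. Medium replaced with medium containing test compound (from 10 mM DMSO stocks) at indicated concentrations. After 24 h, cells trypsinized and counted by Trypan Blue exclusion (Vi-Cell).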"}, "[12]": {"test_system": "Kras^lox/lox, Hras^−/−, Nras^−/− RERTn^ert/ert MEFs", "experiment": "Viability assay in mouse embryo fibroblasts", "format": "cell-based", "settings": "Fibroblast, 48 h, read-out: IC50 (lethality)", "outline": "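Cells trypsinised and seeded at 1,000/well in 384-well plates unless otherwise specified. After 16 h, 8- or 16-point dilution series (from 10 mM DMSO stocks) transferred at 1:5. At 48 h, Alamar blue added to 10% final; fluorescence read after 6 h (ex 535, em 590 nm). Triplicates; 37 °C, 5% CO2.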"}}, "note": "Values joined by “and” are separate entries in the source; they are usually repeats but may differ in a detail not shown here. Equal entries are not always repeated."}
{"compound": "NC1(C(=O)NCCCn2cc(-c3ccc(OC(F)(F)F)cc3)c3cc(CN4CCN(Cc5c(Cl)cccc5Cl)CC4)ccc32)CCNCC1", "note": "[compound 3144, 4-amino-N-(3-(5-((4-(2,6-dichlorobenzyl)piperazin-1-yl)methyl)-3-(4-(trifluoromethoxy)phenyl)-1H-indol-1-yl)propyl)piperidine-4-carboxamide]", "values": [{"measurement": "lethality upon overexpression of activated alleles of PI3K and/or BRAF", "setting": "[1]", "result": "reduced"}, {"measurement": "stability in liver microsomes", "setting": "[2]", "result": "relatively stable"}, {"measurement": "binding by MST", "setting": "HRAS^wt", "result": "detected binding"}, {"measurement": "toxicity", "setting": "KP^f/fC mice", "result": "Toxicity was observed"}, {"measurement": "binding affinity to D38A mutant", "setting": "KRAS^G12D D38A", "result": "reduced binding affinity"}, {"measurement": "affinity for the GDP complex", "setting": "GDP complex of KRAS^G12D", "result": "reduced affinity"}, {"measurement": "K mouse weights", "setting": "K mouse weights on study; day 1 on study", "result": "19.1 and 14.5 and 22.9 and 26.1 and 18.5"}, {"measurement": "K mouse weights", "setting": "K mouse weights on study; day 2 on study", "result": "18.4 and 14.1 and 21.6 and 24.7 and 17.4"}, {"measurement": "K mouse weights", "setting": "K mouse weights on study; day 3 on study", "result": "18.6 and 14.2 and 20.7 and 23.6 and 17"}, {"measurement": "K mouse weights", "setting": "K mouse weights on study; day 4 on study", "result": "17.5 and 14.2 and 20.1 and 23.27 and 17.7"}, {"measurement": "K mouse weights", "setting": "K mouse weights on study; day 5 on study", "result": "17.5 and 13.63 and 19.8 and 22.7 and 16.5"}, {"measurement": "effect on viability", "setting": "[3]", "result": "no observable effect on viability"}, {"measurement": "CRAF-bound RAS", "setting": "[4]", "result": "decreased"}, {"measurement": "caspase activity", "setting": "HT-1080 cells", "result": "induced caspase activity to a similar level as staurosporine"}, {"measurement": "tumor pERK levels", "setting": "[5]", "result": "somewhat decreased"}, {"measurement": "EGF-induced pAKT and pERK abundance", "setting": "[6]", "result": "suppressed to a degree"}, {"measurement": "pERK and pAKT abundance", "setting": "[6]", "result": "somewhat decreased"}, {"measurement": "binding by MST", "setting": "NRAS^wt", "result": "detected binding"}, {"measurement": "binding by MST", "setting": "RRAS2", "result": "weak binding"}, {"measurement": "viability at 5 µM", "setting": "[7]", "result": "20 to 40", "unit": "%"}, {"measurement": "pERK and pAKT abundance", "setting": "[8]", "result": "somewhat decreased"}, {"measurement": "EGF-induced pAKT and pERK abundance", "setting": "[8]; 10 ng/mL EGF 15 min", "result": "suppressed to a degree"}, {"measurement": "concentration up to which cells were resistant", "setting": "DLD-1 cells; DLD-1 (KRAS^G13D), high cell density, no RAS knockdown", "result": "> 20", "unit": "µM"}, {"measurement": "effect of combined HRAS, NRAS and KRAS knockdown on compound lethality", "setting": "DLD-1 cells; si-panRAS vs non-targeting siRNA, CellTiter-Glo", "result": "sensitization"}, {"measurement": "concentrations showing lethality", "setting": "[9]; BRAF^V600E-CAAX-expressing MEFs", "result": "≥ 20", "unit": "µM"}, {"measurement": "sensitivity after Kras excision and BRAF^V600E-CAAX introduction", "setting": "[9]; compared with Kras^lox/lox MEFs", "result": "resistance"}, {"measurement": "spheroid size", "setting": "[10]", "result": "decreased in size in a dose-dependent manner"}, {"measurement": "binding by MST", "setting": "KRAS^wt", "result": "detected binding"}, {"measurement": "concentrations not reducing the number of MEFs below the starting number", "setting": "[11]", "result": "below 3 μM"}, {"measurement": "IC50", "setting": "[12]", "result": 3.8, "unit": "µM"}]}
